Sampled rows, rich in hits. Any-hit rate of the full collection: about 2.5%.
EP2 antag: human EP2 receptor antagonists, primary screen, TR-FRET cAMP, C6 glioma cells; Prostaglandin E2 receptor EP2 subtype (Homo sapiens), P43116; C6 glioma cells expressing human EP2; cells stimulated with saturating PGE2; inhibition, % at 25 µM; actives 0.52% (n = 260,000); AID 1422, 2008;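 active = percent inhibition above 40 after rounding to a whole number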;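 note: rat C6 glioma host cells with rolipram phosphodiesterase inhibitor present; the protocol text gives 20 µM as final concentration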
Target sequence (P43116 whole entry, looked up): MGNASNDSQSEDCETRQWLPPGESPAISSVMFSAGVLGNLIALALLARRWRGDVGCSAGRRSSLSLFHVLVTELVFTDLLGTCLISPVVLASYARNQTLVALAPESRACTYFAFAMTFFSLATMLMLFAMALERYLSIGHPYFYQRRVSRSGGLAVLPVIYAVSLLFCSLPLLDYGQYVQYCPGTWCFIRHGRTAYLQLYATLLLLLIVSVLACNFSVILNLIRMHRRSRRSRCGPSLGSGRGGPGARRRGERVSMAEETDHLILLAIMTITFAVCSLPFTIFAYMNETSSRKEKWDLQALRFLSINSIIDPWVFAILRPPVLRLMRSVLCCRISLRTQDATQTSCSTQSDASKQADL
TbHK1 inh: Trypanosoma brucei hexokinase 1 inhibitors, primary screen, biochemical, G6PDH-coupled NADH absorbance, MLSCN library; hexokinase 1 [Trypanosoma brucei]; recombinant TbHK1, G6PDH-coupled NADH A340; inhibition, % at 10 µM; actives 0.11% (n = 220,000); AID 1430, 2008;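 active = inhibition of 50% or more in the single-dose primary screen; inactive = inhibition below 50%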
PfG6PD inh: PfG6PD enzyme inhibitors, primary screen, biochemical, fluorescence intensity, uHTS; glucose-6-phosphate dehydrogenase-6-phosphogluconolactonase (Plasmodium falciparum 3D7); PfGluPho enzyme, NADPH resazurin-diaphorase fluorescence; inhibition, % at 20 µM; actives 0.78% (n = 350,000); AID 504690, 2011;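 active = inhibition reaching at least a set limit at 20 µM in the primary screen, cut at about 59% in these data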;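 note: 0% = DMSO wells with substrate and 100% = DMSO wells lacking glucose-6-phosphate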
EP2 modulator: EP2 receptor modulators, cAMP readout, primary screen, cell-based, HTRF cAMP, PGE2 stimulation | Prostaglandin E2 receptor EP2 subtype (Homo sapiens), P43116 | EP2-expressing cells, cAMP HTRF FRET, PGE2 co-stimulation | induction, % at 25 µM | actives 0.83% (n = 260,000);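 active = compounds whose cAMP rise, as percent of the full-agonist control response, exceeds 60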;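 note: rat C6 glioma line stably carrying human EP2 under a CMV promoter; the protocol text gives 20 µM as final concentration; 100% = response of wells given 1 µM PGE2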
HKDC1 inh: HKDC1 hexokinase inhibitors, primary screen, biochemical, fluorescence, uHTS | Q2TB90 | recombinant HKDC1, G6PDH/diaphorase resazurin coupled fluorescence | inhibition, % at 20 µM | actives 0.16% (n = 340,000) | AID 493160, 2011;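 active = inhibition above about 35% when tested at 20 µM, limit read from the data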;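 note: plate controls were DMSO wells with enzyme for no effect and DMSO wells lacking enzyme for full effect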
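Material – in-house recombinant HK5 (HKDC1) enzyme · Quantity – HKDC1 at 5 µg/mL · Buffer or medium – pH 8.0 Tris buffer with 10 mM MgCl2 · Reagent – glucose with 1 mM ATP · Dosing – single 20 µM dose · Times – reaction time 90 min, room temperature, protected from light · Technique – resorufin fluorescence at 613 nm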
PHOSPHO1 block: PubChem AID 1565 | Phosphoethanolamine/phosphocholine phosphatase (Homo sapiens), Q8TCT1 | recombinant PHOSPHO1, absorbance phosphatase assay | inhibition, % at 13.3 µM | actives 1.1% (n = 290,000); in the data active = inhibition above about 60%
Target sequence (Q8TCT1 whole entry, looked up): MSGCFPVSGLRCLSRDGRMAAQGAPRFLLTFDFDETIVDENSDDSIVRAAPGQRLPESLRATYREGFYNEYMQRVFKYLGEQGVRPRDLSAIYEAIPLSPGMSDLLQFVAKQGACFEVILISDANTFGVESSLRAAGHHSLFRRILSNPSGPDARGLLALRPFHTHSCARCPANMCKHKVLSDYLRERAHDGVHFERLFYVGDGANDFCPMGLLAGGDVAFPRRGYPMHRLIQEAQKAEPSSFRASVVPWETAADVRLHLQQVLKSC
EP2 confirm: cAMP induction in EP2, EP4, beta2-AR and parental cells, confirmation, counter-screen for EP2 modulator project, cell-based, five parallel assays, C6 glioma, HEK293; shares compounds with EP2 modulator; cAMP HTRF induction; plus low (about EC15) PGE2 agonist; calls only at 20 µM (by protocol); actives 47% (n = 1,300);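 active = cAMP induction above 50% in the main assay while under 30% in all four parallel counter assays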;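 note: rat C6 glioma cells stably expressing human EP2 receptor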
An asterisk follows results filed as active; i = inactive; . = no result shown; + = active, no number.

SMILES | EP2 antag | TbHK1 inh | PfG6PD inh | EP2 modulator | HKDC1 inh | PHOSPHO1 block | others
CN(C)CCN(C)C(=O)Cc1csc(-c2ccccc2F)n1 | 5 | . | . | -5 | . | .
COc1ccc(CC2C(=O)NC(=O)N(c3ccccc3)C2=O)c(OC)c1 (stereo not given) | 17 | -1 | 14 | 4 | 3 | 24
C=C(C)c1ccccc1 (tested in a mixture with another compound) | 55* | . | . | 10 | . | .
O=C(O)CCC(=O)NCCC1=c2ccccc2=N/C1=C\c1c(O)n(Cc2ccc(F)cc2)c(=S)[nH]c1=O | 3 | 45 | 42 | 3 | 9 | 97*
O=c1[nH]c(O)c(/C=C2/C=CC(c3cc(Cl)ccc3Cl)=N2)c(=O)[nH]1 | 28 | 17 | 8 | -134 | 40* | 19
CC(C)[C@H]1CN(Cc2ccco2)CCN1C(=O)Cc1ccc(-n2cnnn2)cc1 | . | . | . | -30 | . | .
CCOC(=O)c1c(C)n(Cc2ccco2)c2ccc(OC)cc12 | 14 | 33 | 3 | 64* | -1 | 1
C=C1C2CC[C@H]3[C@]4(C)C[C@H](OC5OC(CO)C(OS(=O)(=O)O)C(OS(=O)(=O)O)C5OC(=O)CC(C)C)C[C@@H](C(=O)O)[C@H]4CC[C@]3(C2)[C@H]1O (stereo not given in full) | 10 | . | . | -3 | . | .
Nc1ccc(Br)cc1C(=O)c1ccccc1 | 2 | 0 | 4 | 83* | 3 | -10 | EP2 confirm=+
O=C1C=CC(=O)C=C1 | 8 | . | 54 | 3 | 48* | .
CCc1ccc(N2C(=O)NC(=O)C(Cc3ccc(OC)cc3OC)C2=O)cc1 (stereo not given) | 16 | -1 | -7 | 18 | 9 | 95*
CCCOc1c(CN2C3CCC2CC(O)(c2nccn2C)C3)cccc1OC (stereo not given) | 3 | . | . | 3 | . | .
COc1ccc(-n2c(C)nc3c(Br)cc(Br)cc3c2=O)cc1 | 16 | . | . | 28 | . | .
N#Cc1ccccc1Cn1cc(C(=O)c2cccs2)c2ccccc21 | 15 | 2 | 7 | 29 | 5 | -20
CSc1ccc2c(c1)c(CCN)c(C)n2Cc1ccccc1Cl | 104* | . | . | -3 | . | .
C[N+]1(C)C2CC[C@H]1CC(OC(=O)C(CO)c1ccccc1)C2 (stereo not given in full) | . | . | -16 | . | 2 | .
CCC(CC)N1CCN(Cc2ccccc2C)CC1 | 3 | . | . | -10 | . | .
N=C(N)SCc1ccc(Cl)c2ccccc12 (tested in a mixture with another compound) | 61* | . | . | -54 | . | .
COc1ccc(Nc2nc(CC(=O)N(C)CCN3CCCCC3)cs2)cc1 | 4 | . | . | -15 | . | .
Cc1ccccc1N1C(=O)NC(=O)/C(=C\c2cnn(-c3ccccc3)c2)C1=O | 51* | 1 | 43 | -57 | -3 | 11
CCCc1nc2ccccc2c(=O)n1-c1ccc(O)cc1 | 5 | -3 | -19 | 4 | -3 | 63*
C[C@]12CC[C@H](O[C@@H]3O[C@H](CO)[C@@H](O)[C@H](O)[C@H]3O)C[C@@H]1CC[C@@H]1[C@@H]2CC[C@]2(C)[C@@H](C3=CCOC3=O)CC[C@@]12O | 53* | . | . | -2 | . | .
Cc1ccc(CN2C(=O)CN=C(c3ccccc3)c3ccccc32)cc1 | 5 | 33 | 34 | 68* | -4 | -25 | EP2 confirm=i
O=C(c1cccs1)c1cn(Cc2ccccc2Cl)c2ccccc12 | 9 | -8 | 11 | 74* | -2 | 13 | EP2 confirm=i
Cc1cccc(NC(=O)N2CCCC2)c1 | 12 | -2 | -10 | -10 | -9 | 62*
SMILES | EP2 antag | TbHK1 inh | PfG6PD inh | EP2 modulator | HKDC1 inh | PHOSPHO1 block | others
O=C1NC(=O)N(c2ccccc2)C(=O)/C1=C/C=C/c1ccco1 | 47* | 1 | 31 | -102 | 2 | 37
CC1(C)C(C(=O)N2CCN(c3ccc(Cl)cc3)CC2)C1(C)C | . | . | 4 | . | -5 | .
CCCSc1ncc(CN2C3CCC2CC(O)(c2ccc(F)cc2)C3)cn1 (stereo not given) | 10 | . | . | -40 | . | .
C[C@H]1O[C@@H](O[C@H]2[C@@H](O)C[C@H](O[C@H]3[C@@H](O)C[C@H](O[C@H]4CC[C@]5(C)C6CC[C@]7(C)[C@@H](C8=CC(=O)OC8)CC[C@]7(O)C6CC[C@@H]5C4)O[C@@H]3C)O[C@@H]2C)C[C@H](O)[C@@H]1O (stereo not given in full) | 12 | . | . | -7 | . | .
C[C@]12CCC(=O)C=C1CCC1C2CC[C@@]2(C)C1CC[C@@H]2O (stereo not given in full) | 4 | . | 1 | 73* | -3 | . | EP2 confirm=+
COC(=O)c1cn(Cc2ccc(C#N)cc2)c2ccccc12 | 12 | . | . | 49 | . | .
CCCCn1c(=O)c(C(=O)NCc2ccco2)c(O)c2ccccc21 | 5 | 0 | -29 | 67* | -5 | 10 | EP2 confirm=+
O=C(N/N=C/c1c(O)n(Cc2ccc(F)cc2)c(=O)[nH]c1=O)c1ccccc1 | 6 | 1 | -21 | -6 | -6 | -10
Cc1ccc(N2C(=O)NC(=O)/C(=C\C=C\c3ccco3)C2=O)cc1C | 88* | 33 | 37 | -95 | 3 | 0
Nc1ccc(Cl)cc1C(=O)c1ccccc1Cl | 13 | 4 | 36 | 67* | 8 | 20 | EP2 confirm=+
CC1=Nc2ccccc2/C1=C/c1c(O)[nH]c(=O)[nH]c1=O | . | . | 5 | . | 8 | 8
COc1cccc(CN2CCN(C(=O)COc3ccc(Cl)cc3)CC2)c1OC | 11 | . | . | -47 | . | .
C[N+]1(C)[C@@H]2CC[C@H]1CC(OC(=O)[C@@H](CO)c1ccccc1)C2 (stereo not given in full) | 50* | . | 15 | 20 | -5 | 23
COc1ccc(-n2c(SCCN3CCCCC3)nc3ccccc3c2=O)cc1 | 8 | . | . | -8 | . | .
C=CCc1cc(CN2C3CCC2CC(O)(c2nccn2C)C3)cc(OC)c1OC (stereo not given) | 9 | . | . | -41 | . | .
O=C(CN1C2CCC1CC(O)(c1ccco1)C2)NCc1ccc(F)cc1 (stereo not given) | . | . | . | -14 | . | .

Bioassay records: PubChem BioAssay, several laboratories
